# miR-122 sensor – blocks miR-122 activity in Huh7 sensor cells; AID 602342; activation (reporter increase), % at 12.5 µM; Huh7 miR-122 Renilla luciferase sensor, 48 h; neutral wells = 0, positive control = 100; actives 0.3% (n = 340,000);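 active means mean replicate activation score at least 90 and every replicate individually at or above 90; inconclusive means only one of the two criteria met; inactive means neither criterion met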;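 further: higher luciferase means less miR-122 activity so hits act as miR-122 inhibitors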
# PvdQ inh – P. aeruginosa PvdQ acylase inhibition. purified PvdQ acylase, fluorescence plate reader. inhibition, % at 10 µM. actives 0.063% (n = 340,000). AID 488965; in the data active means inhibition above about 30%, passing the limit was not always enough; inconclusive means no clear call, values can overlap the other calls;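 further: 0% = vehicle neutral wells and 100% = reference inhibitor wells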
# CAL PDZ FP-1 – CAL PDZ (human) peptide binding inhibition. actives 0.92% (n = 300,000). inhibition, % at 24.9 µM. Q9HD26. purified CAL PDZ, TMR-peptide fluorescence polarization, 1 h;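 active means mean inhibition of at least 30% with at least half of replicates also reaching 30%; inconclusive means no clear call, values can overlap the other calls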;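 further: 0% = DMSO neutral control and 100% = excess unlabeled competitor peptide PRC23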
# CAL PDZ FP-2 – human CAL PDZ-peptide interaction inhibition | Q9HD26 | inhibition, % at 20 µM | purified CAL PDZ, TMR-peptide fluorescence polarization, 1 h | actives 0.02% (n = 330,000) | AID 504414;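 active means highest replicate inhibition of at least 40%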;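 further: plate controls were DMSO neutral control wells for no effect and unlabeled competitor peptide control wells for full effect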
#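 Control set: unlabelled peptide and DMSO controls / Material: purified CerCALP PDZ construct / Timing: 1 h incubation at room temperature before polarization reading / Doses: 20 µM, one dose / Detection: fluorescence polarization (mP)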
# Numbers without * were called inactive; u = inconclusive; x = not tested or not shown; [ ] = another dose, or the depositor's remark. An excerpt weighted towards active compounds, which were near 0.95% of everything screened.
SMILES,miR-122 sensor,PvdQ inh,CAL PDZ FP-1,CAL PDZ FP-2
O=C(O)CSC(C(=O)Nc1ccc(C(F)(F)F)cc1)c1ccccc1 (stereo not given),3.3,-10.3,-4.0,-2.7
CNC(=S)Nc1ccc(N2CCCC2)c(S(=O)(=O)Nc2ccc(OC)cc2)c1,109.0*,9.8,-3.1,1.2
O=C(CN1CCN(c2ccccc2)CC1)NC(=O)NCc1ccco1,-4.8,-9.2,1.1,-1.3
Cc1ccc(OCC(=O)N2CC(C)OC(C)C2)c([N+](=O)[O-])n1 (stereo not given),x,-14.3,46.3*,6.8
COC(=O)c1sc2nc(C)nc(SCC(=O)C(C)(C)C)c2c1C,x,-7.2,43.0*,-1.3
Cc1cc(C)cc(N(CCC#N)C(=O)COC(=O)c2ccccc2SCC(=O)N2CCCC2)c1,-2.0,-0.6,-5.7,-0.8
Cc1ccc(C(=O)NCCCN2CCOCC2)cc1N1CCCC1=O,-19.0,-12.2,39.7*,x
Cc1occc1C(=O)NC1CCCN(Cc2ccc(Cl)cc2)C1 (stereo not given),-1.3,-16.1,-3.2,-0.8
CC(C)(C)c1ccc(S(=O)(=O)N2CCCC2C(=O)N2CCOCC2)cc1 (stereo not given),-0.7,-2.7,2.8,-0.8
NS(=O)(=O)c1ccc(CCNC(=O)COC(=O)c2ccc([N+](=O)[O-])o2)cc1,x,-9.8,9.9,0.7
O=C(NCCCN1CCCC1=O)c1cc2c(s1)CCCCC2,-8.5,-15.4,80.1*,x
Cc1nc2cc(NS(=O)(=O)c3c(C)c(C)cc(C)c3C)ccc2s1,312.6*,2.5,-4.9,x
COC(=O)[C@H](CC(C)C)N1Cc2cc(OC)cc(OC)c2-c2ccccc2S1(=O)=O,3.6,-16.8,51.1*,-0.3
COc1ccc(/C=C/C(=O)N(CC(C)C)CC(C)C)cc1Br,-4.2,5.7,x,-2.8
COc1ccc(OC)c(-c2csc(NC(=O)Cc3ccccc3F)n2)c1,117.4*,-2.1,4.8,-0.9
O=[N+]([O-])c1ccc(Sc2n[nH]c(-c3ccc(Cl)cc3Cl)n2)nc1,1.1,-18.6,43.5*,x
C[C@@H]1CN([C@H](C)CO)C(=O)c2cc(NC(=O)Nc3ccc(C(F)(F)F)cc3)ccc2O[C@H]1CN(C)Cc1ccc(Cl)c(Cl)c1,-2.7[16.7 µM],-11.3,36.6*,-0.2
COc1cccc(-c2ccc3c(c2)[C@H]2[C@H](CCN2S(=O)(=O)c2ccccc2C)[C@H](CO)N3)c1,1.6[16.7 µM],x,x,x
Cc1ncc(CO)c2c1Oc1nc(-c3ccccc3)nc(SCC(=O)Nc3cccc(O)c3)c1C2,-11.7,-6.9,5.7,-7.5
O=C(NNC(=O)c1ccc[nH]1)c1cccc(C(F)(F)F)c1,-7.2,0.2,-3.7,-2.1
COC(=O)c1ccccc1-c1ccc(/C=N/NC(=O)c2cc3ccccc3o2)o1,4.2,-6.9,-8.5,-6.5
CCOC1=CC(=O)OC(c2ccccc2)C1 (stereo not given),0.0,80.8*,5.4,-0.6
COc1cc(SC)ccc1C(=O)OC(C)C(=O)Nc1ccc(NC(C)=O)cc1 (stereo not given),-2.0,-6.9,56.0*,-1.0
Cc1ccc(S(=O)(=O)N=Nc2c(O)[nH]c3ccccc23)cc1,10.0,-19.4,31.7*,-0.7
COc1ccc(-c2nnc(SCC(=O)O)n2Cc2ccccc2)cc1,-8.4,-6.9,56.7*,-0.1
SMILES,miR-122 sensor,PvdQ inh,CAL PDZ FP-1,CAL PDZ FP-2
COCCn1c(C)cc(C(=O)CSc2nc(C)c(C)c(C)n2)c1C,-5.2,1.4,-4.6,-2.5
Cc1ccc(S(=O)(=O)N[C@H](C(=O)OCC(=O)NC(=O)Nc2ccc3c(c2)OCCO3)C(C)C)cc1,x,9.8,2.0,0.0
O=C(NCCCn1ccnc1)c1cccc(S(=O)(=O)Nc2ccc(Br)cc2)c1,72.3,-12.2,-3.2,-2.4
O=C(c1ccccc1F)N1CC[C@@H]2[C@@H](CO)Nc3ccc(-c4cccc(F)c4)cc3[C@@H]21,103.9*[16.7 µM],x,x,x
Cc1nonc1CN(C)C(=O)c1cc(COc2ccc(F)cc2Cl)on1,1.1,11.3,-9.1,-0.8
O=C(CC1c2ccccc2Oc2ccccc21)NCc1ccco1,5.5,4.8,-4.8,-0.2
CC(=O)N1CCCc2cc(S(=O)(=O)N3CCN(C4CCCCC4)CC3)ccc21,-2.9,-12.3,-7.3,x
CCN(CC)c1ccc(N2C(=O)c3ccccc3C2=O)cc1,1.8,-17.3,101.7*,x
CCN(CC)CCn1c(=S)[nH]c2ccc(Br)cc2c1=O,x,-17.1,87.1*,4.0
O=C(NC1CCSC1)c1cccc(Cl)c1 (stereo not given),2.6,80.7*,x,0.6
CC1CCN(Cc2nnnn2CCCC(=O)NCCc2cnn(C)c2)CC1,-6.8,-18.1,113.2*,-2.7
O=C(Cc1c(F)cccc1Cl)Nc1ccncc1,-6.0,-13.4,-1.5,-2.2
Cc1cc([N+](=O)[O-])nn1CC(=O)N/N=C/c1ccccc1F,x,-14.6,44.1*,-1.0
Cc1ccc(C2(C)NC(=O)N(CC(=O)NCc3cccs3)C2=O)cc1 (stereo not given),x,3.4,-2.8,-2.2
NC(=O)c1ccc(-c2nnc(Nc3ccc(S(N)(=O)=O)cc3)c3ccccc23)cc1,x,-13.8,65.5*,x
Cc1ccccc1-n1c(-c2ccncc2)n[nH]c1=S,-0.8,-15.7,-0.2,-0.3
COc1ccc(S(=O)(=O)Nc2ccc3c(c2)CC(=O)N([C@H](C)CO)C[C@@H](C)[C@H](CN(C)Cc2ccc4c(c2)OCO4)O3)cc1,5.4[16.7 µM],x,x,x
NS(=O)(=O)c1ccc(CCNC(=O)COC(=O)Cc2ccc([N+](=O)[O-])cc2)cc1,-7.0,-10.1,34.1*,0.8
CCCNc1nc2c(c(=O)n(C)c(=O)n2C)n1Cc1cccc(C)c1,x,-7.9,-0.7,-1.2
CC(C)COc1ccc(C(=O)Nc2ccc(N3CCOCC3)cc2N2CCOCC2)cc1,x,-11.0,-2.3,-0.5
O=C(Nc1cccnc1)c1cccc(S(=O)(=O)N2CCc3ccccc32)c1,x,-12.6,72.8*,-2.6
O=C(c1ccccc1F)N1CC[C@@H]2[C@H]1c1cc(-c3cccc(F)c3)ccc1N[C@@H]2CO,2.8[16.7 µM],x,x,x
CCOc1ccc2cc(C3CC(c4ccco4)=NN3S(C)(=O)=O)c(=O)[nH]c2c1 (stereo not given),126.0*,-2.2,0.3,-0.8
C=CCc1ccc(OCCCCN2CC(C)OC(C)C2)c(OC)c1 (stereo not given),4.4,-10.2,58.4*,-0.6
N#CCC(=O)Nc1ccc(C(=O)OCC(=O)NC(=O)Nc2ccc3c(c2)OCCO3)cc1,3.3,-13.5,61.9*,-1.8
SMILES,miR-122 sensor,PvdQ inh,CAL PDZ FP-1,CAL PDZ FP-2
COc1ccc(CCN2CN(S(=O)(=O)c3ccc(C)cc3)c3nc4ccccc4nc32)cc1OC,x,-10.0,-3.6,-1.2
N/C(=N\OC(=O)Cc1ccccc1[N+](=O)[O-])c1cccnc1,x,-16.0,76.6*,x
C#CCOCCOCCOCCNc1nc(N2CCN(C(=O)C([C@@H](C)CC)n3cc(C(N)CC(C)C)nn3)CC2)nc(N2CCN(C(=O)[C@H](CCC(=O)O)n3cc(C(N)[C@H](C)CC)nn3)CC2)n1 (stereo not given in full),-1.4,-18.2,0.4,0.0
O=C(NCc1ccccn1)c1cccc(S(=O)(=O)Nc2ccc(F)cc2)c1,x,-4.9,-6.3,-1.0
CCOC(=O)/C(C#N)=C/c1ccc(OCC(=O)Nc2ccc(OC)cc2)c(OC)c1,-13.5,-14.2,74.6*,-1.2
COC(=O)CCCCCC(CCC(=O)OC)NC(C)=O (stereo not given),238.1*,-4.6,-0.5,0.5
